Here are results for 7 compounds from ChEMBL document CHEMBL1148735, “4-Substituted trinems as broad spectrum beta-lactamase inhibitors: structure-based design, synthesis, and biological activity” (J Med Chem, 2007).

The target of one test is T1, Beta-lactamase SHV-1 (Escherichia coli, UniProt P0AD63).
T1 sequence (P0AD63 whole entry): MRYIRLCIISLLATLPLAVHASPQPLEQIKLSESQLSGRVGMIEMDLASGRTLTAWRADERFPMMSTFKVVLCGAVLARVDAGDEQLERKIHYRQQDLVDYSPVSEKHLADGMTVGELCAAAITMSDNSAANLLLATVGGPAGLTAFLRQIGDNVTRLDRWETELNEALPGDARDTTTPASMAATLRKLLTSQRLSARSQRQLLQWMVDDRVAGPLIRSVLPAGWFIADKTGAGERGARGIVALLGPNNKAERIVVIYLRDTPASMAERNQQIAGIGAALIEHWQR
Put plainly: Inhibition of Escherichia coli SHV1. The essentials: (§1)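 Recombinant β-lactamase, expressed in the pET system without its signal peptide and carrying an N-terminal His6 tag, purified on Ni-NTA. Inhibitor made as a 50 mM DMSO stock, then diluted in 50 mM phosphate pH 7 with 10% DMSO final. Enzyme and inhibitor preincubated 10 min at 37 °C. Started with prewarmed nitrocefin; A490 read every 30 s for 10 min at 37 °C.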

The target in the next test is Beta-lactamase (Enterobacter cloacae, UniProt P05364). The test is described as follows: Inhibition of Enterobacter cloacae AmpC.
Chain of Beta-lactamase (P05364 whole entry): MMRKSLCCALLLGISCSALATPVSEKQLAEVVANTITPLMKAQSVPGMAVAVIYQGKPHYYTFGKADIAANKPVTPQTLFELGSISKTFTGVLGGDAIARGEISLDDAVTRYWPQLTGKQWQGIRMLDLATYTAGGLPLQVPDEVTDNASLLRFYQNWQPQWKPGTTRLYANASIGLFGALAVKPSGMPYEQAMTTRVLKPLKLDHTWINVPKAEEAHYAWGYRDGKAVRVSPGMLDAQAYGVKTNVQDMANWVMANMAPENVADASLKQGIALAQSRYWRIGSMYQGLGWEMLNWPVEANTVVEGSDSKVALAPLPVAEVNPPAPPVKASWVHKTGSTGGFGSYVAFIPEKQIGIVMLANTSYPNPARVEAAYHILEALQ
The next test has as its target Beta-lactamase TEM (Escherichia coli, UniProt P62593). The test is described as follows: Inhibition of Escherichia coli TEM1. The essentials:
as §1

Molecules are shown by their SMILES.

Chain of Beta-lactamase TEM (P62593 whole entry): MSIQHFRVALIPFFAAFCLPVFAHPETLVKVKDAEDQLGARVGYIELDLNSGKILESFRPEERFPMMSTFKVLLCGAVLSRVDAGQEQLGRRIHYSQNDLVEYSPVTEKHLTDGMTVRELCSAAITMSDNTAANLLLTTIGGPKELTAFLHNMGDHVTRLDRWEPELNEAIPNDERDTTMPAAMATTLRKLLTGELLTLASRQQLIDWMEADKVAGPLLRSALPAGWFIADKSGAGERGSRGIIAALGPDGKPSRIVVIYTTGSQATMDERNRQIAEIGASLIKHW

A word on the IC50: it is the midpoint of a concentration-inhibition curve. On to `C/C=C1/C(=O)N2C(C(=O)O)=C3[C@@H](OCCCC)CCC[C@@H]3[C@H]12`, for which the IC50 on Beta-lactamase SHV-1 was determined as 206 nM; against Beta-lactamase, 720 nM; against Beta-lactamase TEM, 32 nM.

For `C/C=C1/C(=O)N2C(C(=O)O)=C3[C@@H](OCC)CCC[C@@H]3[C@H]12`, the values for the IC50 against Beta-lactamase SHV-1, against Beta-lactamase and against Beta-lactamase TEM were 385 nM, 229 nM and 57 nM, respectively.

Regarding `C/C=C1/C(=O)N2C(C(=O)O)=C3[C@@H](OCCF)CCC[C@@H]3[C@H]12`, the results for the IC50 against Beta-lactamase SHV-1, against Beta-lactamase and on Beta-lactamase TEM were 148 nM, 1020 nM and 21 nM, respectively.

With `C/C=C1/C(=O)N2C(C(=O)O)=C3[C@@H](CCC[C@H]3OCC)[C@H]12`, the IC50 is 284 nM against Beta-lactamase SHV-1, 295 nM against Beta-lactamase and 22 nM at Beta-lactamase TEM.

For `C/C=C1/C(=O)N2C(C(=O)O)=C3[C@@H](OCCC#N)CCC[C@@H]3[C@H]12`, the IC50 turned out to be 152 nM at Beta-lactamase SHV-1, 209 nM on Beta-lactamase and 18 nM on Beta-lactamase TEM.

As to `C/C=C1/C(=O)N2C(C(=O)O)=C3[C@@H](OC(C)C)CCC[C@@H]3[C@H]12`, the values for the IC50 against Beta-lactamase SHV-1, against Beta-lactamase and against Beta-lactamase TEM were 340 nM, 341 nM and 39 nM, respectively.

Consider `C/C=C1/C(=O)N2C(C(=O)O)=C3[C@@H](CCC[C@H]3OCCCC)[C@H]12`, for which the IC50 worked out at 219 nM against Beta-lactamase SHV-1, 430 nM at Beta-lactamase and 12 nM against Beta-lactamase TEM.
